From the array DNA melting data of Ke et al. (doi:10.1101/2024.01.08.574731)

Columns and labels:
[1] = folding enthalpy; higher = less favourable; fluorescence melt of hairpins on a sequencing array, two-state fit; conditions: sodium 0.088 M
Summary of the method: (§1)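 Folding enthalpy and melting temperature come from bootstrapped two-state fits to Cy3 fluorescence of library hairpins carrying annealed Cy3 and quencher oligos on a sequenced MiSeq flow cell. Imaging was done in 50 mM Na-HEPES pH 8.0, 25 mM NaCl, stepping by 2.5 °C up to 60 °C, and signals were normalised to pre-quench Cy3 and to control constructs. Results of four replicates were combined by inverse variance, and fitted temperatures were raised by 9.35 °C to match UV melts.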

[2] = melting temperature; fluorescence melt of hairpins on a sequencing array, two-state fit, raised by 9.35 °C to match UV melts; conditions: sodium 0.088 M
Summary of the method: as §1

Sequence	folding enthalpy [1]	Tm [2]
GCTGTAGGAAACCACAGC (((((.(....).)))))	-36.3 kcal/mol	47.5 °C
GATCTTATTAAAGATC ((((((....))))))	-30.7 kcal/mol	42.8 °C
GTGATACCGAAAGGTCAC (((..(((....))))))	-19.5 kcal/mol	41.9 °C
GCCGATGGAAACGTCGGC (((((.(....).)))))	-44.9 kcal/mol	62.7 °C
GTAGTCGAAAGACGATAC ((((((....)))..)))	-13 kcal/mol	35.6 °C
GTATAACGAAAGTTTAC (((.(((....))))))	-16.8 kcal/mol	30.4 °C
GCTGAGCGAAAGCAAAGC (((..((....))..)))	-28.5 kcal/mol	60.2 °C
GTGGCGCCGAAAGGCCAC (((..(((....))))))	-13.8 kcal/mol	57.8 °C
GCTCAGGGAAACCTGAGC (((((((....)))))))	-44.7 kcal/mol	68.3 °C
GAAGACGAAAGTCATTTC ((((((....)))..)))	-8.24 kcal/mol	23.9 °C
GCGTGAGGAAACTTGCGC (((..((....))..)))	-30.9 kcal/mol	48.3 °C
GTCCAACGAAAGTTAGAC (((.(((....))).)))	-29.6 kcal/mol	38.5 °C
GATCAGGTCTCTGATC ((((((....))))))	-50.3 kcal/mol	53.4 °C
GCGATGGGAAACCGTCGC ((((.((....)).))))	-50.2 kcal/mol	58.9 °C
GACATGGCGAAAGCCGTC (((..(((....))))))	-10.1 kcal/mol	50.7 °C
GTATTGCGAAAGCATTAC (((.(((....))).)))	-23.7 kcal/mol	44.9 °C
GATCACCATGTGATC ((((((...))))))	-33 kcal/mol	59.2 °C
GCGCAGCGAAAGCATCGC (((..((....))..)))	-9.43 kcal/mol	47.4 °C
GCTCCGCGAAAGCCGCGC ((.(.((....)).).))	-11.8 kcal/mol	36.2 °C
GACATGAAAATGTC (((((....)))))	-24 kcal/mol	50.4 °C
GATCCGTAACGGATC ((((((...))))))	-34.1 kcal/mol	57.6 °C
GCTGGCACGAAAGTGAGC (((..(((....))))))	-14.1 kcal/mol	36.9 °C
GCCAAGCGAAAGCTCAGC ((..(((....)))..))	-13.6 kcal/mol	37.3 °C

Sequence	folding enthalpy [1]	Tm [2]
GCTAGTGGAAACACTAGC (((((((....)))))))	-47.7 kcal/mol	61.9 °C
GGATTAACGAAAGTTTCC (((..(((....))))))	-19.4 kcal/mol	28.2 °C
GACCTGGGAAACTGGGTC ((((..(....)..))))	-25 kcal/mol	44.4 °C
GCTTTCCGAAAGGAAGC (((.(((....))))))	-21.1 kcal/mol	52.3 °C
GCAGAACCGAAAGGTTGC (((..(((....))))))	-17.1 kcal/mol	44.5 °C
GGGCGAACGAAAGTTCCC (((..(((....))))))	-15.4 kcal/mol	45.2 °C
GATCCTTACAGGATC ((((((...))))))	-34.2 kcal/mol	56 °C
GCGATGTTCGC ((((...))))	-18.5 kcal/mol	49.9 °C
GGGCGTCCGAAAGGACCC (((..(((....))))))	-13.9 kcal/mol	57.8 °C
GTGTGCGAAAGCAACCAC ((((((....)))..)))	-14.3 kcal/mol	38.8 °C
GTCTCACGAAAGTGTGAC (((.(((....))).)))	-43.4 kcal/mol	53.8 °C
GATCATAACAATGATC ((((((....))))))	-32.1 kcal/mol	47 °C
GAAAGCCGAAAGGCATTC (((.(((....))).)))	-15.2 kcal/mol	45.9 °C
GATTGCGAAAGCATAATC ((((((....)))..)))	-12.8 kcal/mol	33.1 °C
GCATTGCGAAAGCACCGC ((..(((....)))..))	-10.7 kcal/mol	34.5 °C
GTAACAGGAAACTGTTGC (.(((((....))))).)	-24.4 kcal/mol	45.3 °C
GTAGTGCGAAAGCAATAC (((.(((....))).)))	-28 kcal/mol	53.9 °C
GCACTTCGAAAGAAATGC (((.(((....))).)))	-31.3 kcal/mol	42.3 °C
GTAGGTGGAAACACTTGC (.(.(((....))).).)	-14.3 kcal/mol	31.7 °C
GCTTCGGAAACGAAGC ((((((....))))))	-36.3 kcal/mol	67.8 °C
GTGCGCGGAAACGCGTAC ((.((((....)))).))	-20.1 kcal/mol	65.5 °C
GCAAGGCGAAAGCATGGC ((.(.((....)).).))	-18 kcal/mol	47.8 °C
GCTGGAACGAAAGTTAGC (((..(((....))))))	-18.1 kcal/mol	33.9 °C
